pIC50, pKd: −log10 of the molar value. The source made the active and inactive calls. The rule behind the calls is not given here.
Assays:
[1] = Growth inhibition of human PANC1 cells after 3 days by WST1 assay; format: cell-based, PANC-1
Outline: (§1)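 Cells plated at 5000–15000 per well in colorless medium. TC32 and TC71 grown in RPMI with 10% FBS and 1% HEPES; PANC1 in DMEM with 10% FBS. Compounds or DMSO vehicle added the day after plating. Viable cells measured by MTT or WST-1 after 3 days. GI50 from nonlinear regression.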

[2] = Growth inhibition of human TC32 cells harboring EWS-FLI1 fusion protein after 3 days by WST1 assay; format: functional; settings: TC-32, 72 h; outline: as §1
[3] = Growth inhibition of human TC71 cells harboring EWS-FLI1 fusion protein after 3 days by WST1 assay; format: functional; settings: TC-71, 72 h; outline: as §1
[4] = biological target: Friend leukemia integration 1 transcription factor (Proto-oncogene Fli-1)/RNA-binding protein EWS (Homo sapiens) (UniProt Q01844+Q01543); assay: (§2) Inhibition of transcriptional activity of full-length EWS-FLI1 (unknown origin) expressed in COS7 cells by NR0B1-luciferase reporter gene assay; format: cell-based; settings: COS-7
Outline: (§3)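 COS7 cells transiently co-transfected with an NR0B1 luciferase reporter carrying EWS-FLI1 binding sites plus full-length EWS-FLI1 or empty pCI-neo vector. Treated 1.5 h after transfection with 0.05–15 μM compound or DMSO. Luciferase read 20 h later, quadruplicate wells, mean ± SD. IC50 from sigmoidal dose–response fit.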

[5] = biological target: T1, Friend leukemia integration 1 transcription factor (Proto-oncogene Fli-1)/RNA-binding protein EWS (Homo sapiens, UniProt Q01543+Q01844); assay: as §2; format: cell-based, COS-7; outline: as §3
T1 sequence (Q01844 whole entry): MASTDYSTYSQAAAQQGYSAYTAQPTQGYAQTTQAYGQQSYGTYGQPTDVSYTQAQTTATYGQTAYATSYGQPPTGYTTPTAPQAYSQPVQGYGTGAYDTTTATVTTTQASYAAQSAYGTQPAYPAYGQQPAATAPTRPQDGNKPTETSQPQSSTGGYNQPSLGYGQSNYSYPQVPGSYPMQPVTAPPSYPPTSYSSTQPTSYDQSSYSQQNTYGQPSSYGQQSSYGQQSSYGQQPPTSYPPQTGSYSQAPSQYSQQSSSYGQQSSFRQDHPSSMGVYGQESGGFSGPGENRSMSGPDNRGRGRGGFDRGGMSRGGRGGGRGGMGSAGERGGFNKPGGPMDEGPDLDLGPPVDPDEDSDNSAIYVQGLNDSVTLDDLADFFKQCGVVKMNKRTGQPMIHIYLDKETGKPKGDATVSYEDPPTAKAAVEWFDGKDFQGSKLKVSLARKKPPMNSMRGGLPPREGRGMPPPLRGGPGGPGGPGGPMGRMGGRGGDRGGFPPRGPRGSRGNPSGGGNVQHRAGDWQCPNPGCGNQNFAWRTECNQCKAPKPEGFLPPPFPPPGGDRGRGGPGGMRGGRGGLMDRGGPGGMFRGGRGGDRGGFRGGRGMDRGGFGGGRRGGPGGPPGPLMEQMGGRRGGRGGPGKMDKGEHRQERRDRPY
T1 sequence (Q01543 whole entry): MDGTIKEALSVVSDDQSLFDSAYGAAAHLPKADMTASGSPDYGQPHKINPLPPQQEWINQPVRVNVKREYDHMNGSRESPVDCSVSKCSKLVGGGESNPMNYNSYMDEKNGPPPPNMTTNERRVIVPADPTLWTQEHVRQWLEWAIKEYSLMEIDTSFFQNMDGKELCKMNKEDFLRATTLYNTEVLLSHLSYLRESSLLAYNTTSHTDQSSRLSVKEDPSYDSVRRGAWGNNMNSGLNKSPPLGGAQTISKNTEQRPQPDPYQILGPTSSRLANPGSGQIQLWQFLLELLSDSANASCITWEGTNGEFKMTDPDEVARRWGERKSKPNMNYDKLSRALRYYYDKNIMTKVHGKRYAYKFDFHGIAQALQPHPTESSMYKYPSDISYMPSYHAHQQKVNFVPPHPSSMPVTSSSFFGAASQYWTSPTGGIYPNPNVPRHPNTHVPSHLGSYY

[6] = Cytotoxicity against african green monkey COS7 cells after 48 hrs by WST1 assay; format: cell-based; settings: chlorocebus aethiops, cos-7, 48 h
Outline: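 COS7 cells (monkey kidney, lacking EWS-FLI1) grown in DMEM with 10% FBS. Compound exposure for 48 h, with viability read by WST proliferation assay.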

[7] = biological target: T1, Friend leukemia integration 1 transcription factor (Proto-oncogene Fli-1)/RNA-binding protein EWS; assay: Binding affinity to purified recombinant EWS-FLI1 (unknown origin) after 1 hr by colorimetric phosphatase assay; format: protein assay
Outline: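 His-tagged EWS-FLI1 expressed in BL21 (1 mM IPTG, 2 h at 27 °C) and purified from inclusion bodies by Ni column with on-column refolding. Plates coated overnight with 20 nM protein and blocked with 4% BSA for 1 h at RT. Biotin conjugate (1–100 μM) incubated 1 h, then HRP-streptavidin 1:5000 for 1 h at RT. Phosphatase substrate read at 405 nm. BSA-coated wells used as control. Kd taken from the saturation curve.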

Row | Compound | GI50 at 72 h [1] | GI50 [2] | GI50 [3] | inhibition activity (qualitative call) [4] | pIC50 [5] | Activity [6] | pKd [7]
1 | CCOc1ccc(C(=O)CC2(O)C(=O)Nc3c(Cl)ccc(Cl)c32)cc1 (stereo not given) | > 10 µM | 2.7 µM | 3.57 µM | Active | – | – | –
2 | Cc1ccc(C(=O)CC2(O)C(=O)Nc3c(Cl)ccc(Cl)c32)cc1 (stereo not given) | > 10 µM | > 10 µM | > 10 µM | – | – | – | –
3 | COc1ccccc1C(=O)CC1(O)C(=O)Nc2c(Cl)ccc(Cl)c21 (stereo not given) | > 10 µM | > 10 µM | > 10 µM | inactive | – | – | –
4 | O=C(CC1(O)C(=O)Nc2c(Cl)ccc(Cl)c21)c1ccc(Oc2ccccc2)cc1 (stereo not given) | > 10 µM | > 10 µM | > 10 µM | – | – | – | –
5 | COc1cccc(C(=O)CC2(O)C(=O)Nc3c(Cl)ccc(Cl)c32)c1OC (stereo not given) | > 10 µM | > 10 µM | > 10 µM | – | – | – | –
6 | COc1ccc(C(=O)CC2(O)C(=O)N(C)c3c(Cl)ccc(Cl)c32)cc1 (stereo not given) | > 10 µM | 2.2 µM | > 10 µM | Active | – | – | –
7 | COc1ccc(C(=O)CC2(O)C(=O)Nc3c(F)ccc(F)c32)cc1 (stereo not given) | > 10 µM | > 10 µM | > 10 µM | – | – | – | –
8 | COc1ccc(C(=O)CC2(O)C(=O)Nc3c(Cl)ccc(Cl)c32)c(OC)c1OC (stereo not given) | > 10 µM | 2.7 µM | 4.4 µM | – | – | – | –
9 | COc1ccc(C(=O)CC2(O)C(=O)Nc3ccc(Cl)cc32)cc1 (stereo not given) | > 10 µM | > 10 µM | > 10 µM | – | – | – | –
10 | O=C(CC1(O)C(=O)Nc2c(Cl)ccc(Cl)c21)c1ccc(I)cc1 (stereo not given) | > 10 µM | > 10 µM | > 10 µM | – | – | – | –
11 | COc1cccc(C(=O)CC2(O)C(=O)Nc3c(Cl)ccc(Cl)c32)c1 (stereo not given) | > 10 µM | > 10 µM | > 10 µM | – | – | – | –
12 | N#Cc1ccc(C(=O)CC2(O)C(=O)Nc3c(Cl)ccc(Cl)c32)cc1 (stereo not given) | > 10 µM | > 10 µM | > 10 µM | – | – | – | –
13 | O=C(CC1(O)C(=O)Nc2c(Cl)ccc(Cl)c21)c1ccc(F)cc1 (stereo not given) | > 10 µM | > 10 µM | > 10 µM | – | – | – | –
14 | Nc1ccc(C(=O)CC2(O)C(=O)Nc3c(Cl)ccc(Cl)c32)cc1 (stereo not given) | > 10 µM | > 10 µM | > 10 µM | – | – | – | –
15 | COc1ccc(C(=O)CC2(OC)C(=O)N(C)c3c(Cl)ccc(Cl)c32)cc1 (stereo not given) | > 10 µM | > 10 µM | > 10 µM | Active | – | – | –
16 | COc1ccc(C(=O)CC2(O)C(=O)Nc3c(Cl)cccc32)cc1 (stereo not given) | > 10 µM | > 10 µM | > 10 µM | – | – | – | –
17 | COc1ccc(C(=O)CC2(OC)C(=O)Nc3c(Cl)ccc(Cl)c32)cc1 (stereo not given) | > 10 µM | > 10 µM | > 10 µM | inactive | – | – | –

Row | Compound | GI50 at 72 h [1] | GI50 [2] | GI50 [3] | inhibition activity (qualitative call) [4] | pIC50 [5] | Activity [6] | pKd [7]
18 | O=C(CC1(O)C(=O)Nc2c(Cl)ccc(Cl)c21)c1ccccc1 (stereo not given) | > 10 µM | > 10 µM | > 10 µM | – | – | – | –
19 | CC(C)Oc1ccc(C(=O)CC2(O)C(=O)Nc3c(Cl)ccc(Cl)c32)cc1 (stereo not given) | > 10 µM | > 10 µM | > 10 µM | – | – | – | –
20 | CN(C)c1ccc(C(=O)CC2(O)C(=O)Nc3c(Cl)ccc(Cl)c32)cc1 (stereo not given) | > 10 µM | 0.26 µM | 0.4 µM | – | 6.82 | – | –
21 | COc1ccc(C(=O)CC2(O)C(=O)Nc3cccc(Cl)c32)cc1 (stereo not given) | > 10 µM | > 10 µM | > 10 µM | – | – | – | –
22 | COc1cc(OC)cc(C(=O)CC2(O)C(=O)Nc3c(Cl)ccc(Cl)c32)c1 (stereo not given) | > 10 µM | 9 µM | > 10 µM | – | – | – | –
23 | COc1ccc(C(=O)CC2(O)C(=O)Nc3ccccc32)cc1 (stereo not given) | > 10 µM | > 10 µM | > 10 µM | – | – | – | –
24 | COc1ccc(C(=O)CC2(O)C(=O)N(c3ccccc3)c3c(Cl)ccc(Cl)c32)cc1 (stereo not given) | > 10 µM | > 10 µM | > 10 µM | – | – | – | –
25 | COc1ccc(C(=O)CC2(O)C(=O)Nc3c(C)ccc(C)c32)cc1 (stereo not given) | > 10 µM | > 10 µM | > 10 µM | – | – | – | –
26 | COc1ccc(C(=O)CC2(O)C(=O)Nc3cc(Cl)c(Cl)cc32)cc1 (stereo not given) | > 10 µM | > 10 µM | > 10 µM | – | – | – | –
27 | CNc1ccc(C(=O)CC2(O)C(=O)Nc3c(Cl)ccc(Cl)c32)cc1 (stereo not given) | > 10 µM | 0.34 µM | 0.39 µM | – | 6.74 | – | –
28 | COc1ccc(C(=O)CC2(O)C(=O)Nc3c(Cl)ccc(Cl)c32)cc1 (stereo not given) | > 10 µM | 0.94 µM | 0.92 µM | Dose-dependent effect | 6.46 | Non-toxic | –
29 | COc1ccc(C(=O)CC2(O)C(=O)Nc3c(Cl)ccc(Cl)c32)c(OC)c1 (stereo not given) | > 10 µM | 2.6 µM | 2.8 µM | Active | – | – | –
30 | CN(C(=O)CCCCCNC(=O)CCCC[C@H]1SCC2NC(=O)NC21)c1ccc(C(=O)CC2(O)C(=O)Nc3c(Cl)ccc(Cl)c32)cc1 (stereo not given in full) | – | – | – | – | – | – | 5.32
31 | COc1ccc(C(=O)CC2(O)C(=O)Nc3c(OC)ccc(OC)c32)cc1 (stereo not given) | > 10 µM | 1 µM | 0.94 µM | – | 6.11 | – | –
32 | CSc1ccc(C(=O)CC2(O)C(=O)Nc3c(Cl)ccc(Cl)c32)cc1 (stereo not given) | > 10 µM | 0.98 µM | 0.91 µM | – | 6.48 | – | –
33 | O=C(CC1(O)C(=O)Nc2c(Cl)ccc(Cl)c21)c1ccc(C(F)(F)F)cc1 (stereo not given) | 11 µM | 2.9 µM | 6.9 µM | – | – | – | –

— ChEMBL document CHEMBL3352055, “Synthesis and structure-activity relationship studies of small molecule disruptors of EWS-FLI1 interactions in Ewing's sarcoma” (J Med Chem, 2014)
